# Key:
# Type in all cases: functional, Canis lupus familiaris
# Canis familiaris [1] = experiment: Compound was tested for inotropic activity by measuring the concentration required to mean blood pressure by 20% in the anesthetized dog after intravenous administration
# Procedure, shortened: (§1)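 Anesthetized dogs, one compound per animal, stabilized at least 30 min after surgery. Contractile force from a Walton-Brodie strain gauge arch sutured to the left ventricle, heart rate from lead II EKG, aortic pressure via femoral cannula. Readings at 5- to 10-min intervals before and after iv injection of at least three doses, with return to baseline between doses. Equieffective doses extrapolated from dose-response curves; means with 95% confidence intervals.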
# Canis familiaris [2] = experiment: Compound was tested for inotropic activity by measuring the concentration required to increase cardiac contractile force by 30% in the anesthetized dog after intravenous administration; procedure, shortened: as §1
# Canis familiaris [3] = experiment: Compound was tested for inotropic activity by measuring the concentration required to increase heart rate by 15% in the anesthetized dog after intravenous administration; procedure, shortened: as §1
compound,measurement,setting,value
CCc1[nH]c(O)nc1C(=O)c1ccccn1,Equieffective dose,Canis familiaris [1],>3 mg/kg
same,Equieffective dose,Canis familiaris [2],0.2 mg/kg
same,Equieffective dose,Canis familiaris [3],0.83 mg/kg
CCc1[nH]c(O)nc1C(=O)c1cccnc1Cl,Equieffective dose,Canis familiaris [1],>3 mg/kg
same,Equieffective dose,Canis familiaris [2],0.31 mg/kg
same,Equieffective dose,Canis familiaris [3],>3 mg/kg
Cc1[nH]c(O)nc1C(=O)c1ccccn1,Equieffective dose,Canis familiaris [1],1.91 mg/kg
same,Equieffective dose,Canis familiaris [2],1.57 mg/kg
same,Equieffective dose,Canis familiaris [3],3.29 mg/kg
Cc1[nH]c(O)nc1C(=O)c1cccnc1Cl,Equieffective dose,Canis familiaris [1],>10 mg/kg
same,Equieffective dose,Canis familiaris [2],0.47 mg/kg
same,Equieffective dose,Canis familiaris [3],5.1 mg/kg
CCc1[nH]c(O)nc1C(=O)c1cc[n+]([O-])cc1,Equieffective dose,Canis familiaris [1],>1 mg/kg
same,Equieffective dose,Canis familiaris [2],>1 mg/kg
same,Equieffective dose,Canis familiaris [3],>1 mg/kg
CCc1[nH]c(O)nc1C(=O)c1cccnc1,Equieffective dose,Canis familiaris [1],>3 mg/kg
same,Equieffective dose,Canis familiaris [2],0.22 mg/kg
same,Equieffective dose,Canis familiaris [3],>3 mg/kg
Cc1[nH]c(O)nc1C(=O)c1cccnc1,Equieffective dose,Canis familiaris [1],>3 mg/kg
same,Equieffective dose,Canis familiaris [2],0.64 mg/kg
same,Equieffective dose,Canis familiaris [3],>3 mg/kg
Cc1[nH]c(O)nc1C(=O)c1ccncc1,Equieffective dose,Canis familiaris [1],2.58 mg/kg
same,Equieffective dose,Canis familiaris [2],0.13 mg/kg
same,Equieffective dose,Canis familiaris [3],3.37 mg/kg
CCc1[nH]c(O)nc1C(=O)c1cnccc1Cl,Equieffective dose,Canis familiaris [1],7.03 mg/kg
same,Equieffective dose,Canis familiaris [2],0.56 mg/kg
same,Equieffective dose,Canis familiaris [3],11.8 mg/kg
CCCc1[nH]c(O)nc1C(=O)c1ccncc1,Equieffective dose,Canis familiaris [1],>3 mg/kg
same,Equieffective dose,Canis familiaris [2],1.7 mg/kg
same,Equieffective dose,Canis familiaris [3],3.38 mg/kg
CCc1[nH]c(=O)[nH]c1C(=O)c1ccncc1 [PIROXIMONE],Equieffective dose,Canis familiaris [1],1.7 mg/kg
same,Equieffective dose,Canis familiaris [2],0.07 mg/kg
same,Equieffective dose,Canis familiaris [3],0.42 mg/kg
